Measured values taken from ChEMBL document CHEMBL4610112, “Novel Pyrrolopyridone Bromodomain and Extra-Terminal Motif (BET) Inhibitors Effective in Endocrine-Resistant ER+ Breast Cancer with Acquired Resistance to Fulvestrant and Palbociclib” (J Med Chem, 2020).
Activity calls are given as the source filed them. The rule behind the calls is not given here.

How the values were obtained:
CYP2A6 = CYP2A6 (Homo sapiens, UniProt P11509); assay: Inhibition of human CYP2A6 at 10 uM; type: ADME
[1] = molecular target: T1, Bromodomain-containing protein 4 (Homo sapiens, UniProt O60885); assay: Displacement of APC-labeled biotinylated-avidin from Euphorium-chelated recombinant human BRD4 bromodomain 1 expressed in Escherichia coli preincubated for 15 mins followed by APC-labeled biotinylated-avidin addition and measured after 1 hr under dark condition by TR-FRET assay
[2] = Growth inhibition of fulvestrant-resistant human MCF7:CFR cells measured after 5 days by Hoechst 33342 dye based imaging analysis; type: functional, cell-based; details: 120 h
Method in brief: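 MCF-7:CFR cells kept 2 days in phenol red-free RPMI 1640 with 10% charcoal–dextran FBS, then seeded at 2000 cells/well. Single treatment at 0.1 nM–10 μM (0.1% DMSO final) for 5 days. Nuclei stained with Hoechst 33342 and counted by imaging. Survival normalized to DMSO (100%) and JQ1 3 μM (0%). Mean ± SEM from at least two passages, triplicates in each.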

[3] = molecular target: T1, Bromodomain-containing protein 4; assay: Displacement of APC-labeled biotinylated-avidin from Euphorium-chelated recombinant human BRD4 bromodomain 2 expressed in Escherichia coli preincubated for 15 mins followed by APC-labeled biotinylated-avidin addition and measured after 1 hr under dark condition by TR-FRET assay
CYP2C8 = CYP2C8 (Homo sapiens, UniProt P10632); assay: Inhibition of human CYP2C8 at 10 uM; type: ADME
MCF7:CFR = assay: Growth inhibition of fulvestrant-resistant human MCF7:CFR 3D spheroid cells at 100 nM supplemented with fresh medium containing compound every 2 to 3 days for 9 days by celltitre-glo assay relative to control; type: functional
Method in brief: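 MCF-7:CFR cells seeded at 1000 cells/well in ultralow-attachment round-bottom plates and grown 24 h untreated as spheroids. Half the medium then replaced with 2× treatment medium, repeated every 2–3 days. Viability read by CellTiter-Glo 3D luminescence at day 9 and normalized to blank (medium plus reagent).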

Chain of CYP2C8 (P10632 whole entry): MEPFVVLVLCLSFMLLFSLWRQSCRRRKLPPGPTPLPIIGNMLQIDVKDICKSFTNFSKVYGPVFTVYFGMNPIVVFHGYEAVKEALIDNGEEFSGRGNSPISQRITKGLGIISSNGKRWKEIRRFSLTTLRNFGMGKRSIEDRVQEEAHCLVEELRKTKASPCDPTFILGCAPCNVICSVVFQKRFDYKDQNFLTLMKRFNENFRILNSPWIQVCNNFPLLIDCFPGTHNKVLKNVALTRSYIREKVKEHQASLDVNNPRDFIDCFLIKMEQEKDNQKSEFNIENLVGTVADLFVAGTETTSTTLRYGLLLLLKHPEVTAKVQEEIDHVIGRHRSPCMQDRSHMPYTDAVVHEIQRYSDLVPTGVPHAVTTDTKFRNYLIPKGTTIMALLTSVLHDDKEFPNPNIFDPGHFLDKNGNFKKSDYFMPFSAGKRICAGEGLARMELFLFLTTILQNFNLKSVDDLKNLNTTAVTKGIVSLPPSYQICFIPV
Chain of CYP2A6 (P11509 whole entry): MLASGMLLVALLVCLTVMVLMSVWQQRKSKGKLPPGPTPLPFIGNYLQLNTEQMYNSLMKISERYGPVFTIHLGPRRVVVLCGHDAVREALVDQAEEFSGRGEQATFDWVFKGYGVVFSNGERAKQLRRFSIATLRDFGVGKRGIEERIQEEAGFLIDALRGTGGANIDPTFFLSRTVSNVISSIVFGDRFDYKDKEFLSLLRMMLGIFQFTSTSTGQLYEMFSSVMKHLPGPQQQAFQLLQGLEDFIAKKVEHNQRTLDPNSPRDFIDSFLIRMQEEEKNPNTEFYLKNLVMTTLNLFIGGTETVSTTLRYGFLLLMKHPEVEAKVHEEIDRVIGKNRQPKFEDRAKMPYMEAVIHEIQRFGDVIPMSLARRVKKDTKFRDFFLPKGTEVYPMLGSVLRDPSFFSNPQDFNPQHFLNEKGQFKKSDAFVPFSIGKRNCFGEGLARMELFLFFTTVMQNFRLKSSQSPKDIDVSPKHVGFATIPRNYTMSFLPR

Row | Structure (SMILES) | IC50 [1] [nM] | IC50 [2] [nM] | other results
1 | O=c1ccc2ccccc2o1 [COUMARIN] | – | – | inhibition at 10 µM (CYP2A6): 98.2%
2 | Cc1cc(F)ccc1Cn1ccc2cc(NS(C)(=O)=O)cc(-c3cn(C)c4c(=O)[nH]ccc34)c21 | 1000 | 3580 | –
3 | Cc1cc(F)cc(C)c1Cn1ccc2cc(NS(C)(=O)=O)cc(-c3cn(C)c4c(=O)[nH]ccc34)c21 | 1400 | 526 | –
4 | Cn1cc(-c2cc(NS(C)(=O)=O)cc3ccn(Cc4ccc(F)cc4)c23)c2cc[nH]c(=O)c21 | 1180 | 1990 | –
5 | Cn1cc(-c2cc(NS(C)(=O)=O)c3ccn(C(C)(c4ccccn4)c4ccccn4)c3c2)c2cc[nH]c(=O)c21 | 12.9 | 10 | IC50 [3]: 12.7 nM
6 | CCC(c1ccccn1)(c1ccccn1)n1ccc2c(NS(=O)(=O)CC)cc(-c3cn(C)c4c(=O)[nH]ccc34)cc21 | 9.4 | 2.2 | –
7 | CC(C)C(=O)Nc1cc(-c2cn(C)c3c(=O)[nH]ccc23)cc2c1ccn2C(C)(c1ccccn1)c1ccccn1 | 13 | 17 | IC50 [3]: 62.8 nM
8 | CC(=O)Nc1cc(-c2cn(C)c3c(=O)[nH]ccc23)cc2c1ccn2C(C)(c1ccccn1)c1ccccn1 | 8.3 | 11 | IC50 [3]: 21.6 nM
9 | CCS(=O)(=O)Nc1cc(-c2cn(C)c3c(=O)[nH]ccc23)cc2c1ccn2Cc1ccc(F)cc1 | 48 | 56 | –
10 | CC(=O)O[C@H]1C(=O)[C@@]2(C)[C@H]([C@H](OC(=O)c3ccccc3)[C@]3(O)C[C@H](OC(=O)[C@H](O)[C@@H](NC(=O)c4ccccc4)c4ccccc4)C(C)=C1C3(C)C)[C@]1(OC(C)=O)CO[C@@H]1C[C@@H]2O [PACLITAXEL] | – | – | inhibition at 10 µM (CYP2C8): 80.9%
11 | CCS(=O)(=O)N(c1cccc2c1nc(-c1cn(C)c3c(=O)[nH]ccc13)n2Cc1ccc(F)cc1)S(=O)(=O)CC | – | 1780 | –
12 | C[C@]12CC[C@@H]3c4ccc(O)cc4C[C@@H](CCCCCCCCC[S+]([O-])CCCC(F)(F)C(F)(F)F)[C@H]3[C@@H]1CC[C@@H]2O (stereo not given in full) | – | – | growth inhibition (GI) (MCF7:CFR): inactive
13 | Cn1cc(-c2cc(NS(C)(=O)=O)c3ccn(CC4CC(F)(F)C4)c3c2)c2cc[nH]c(=O)c21 | 161 | 62 | –
14 | Cc1cc(F)ccc1Cn1ccc2c(NS(C)(=O)=O)cc(-c3cn(C)c4c(=O)[nH]ccc34)cc21 | 600 | 119 | –
15 | CCS(=O)(=O)Nc1cccc2c1nc(-c1cn(C)c3c(=O)[nH]ccc13)n2Cc1ccc(F)cc1 | 1430 | 708 | –
16 | CCS(=O)(=O)Nc1cc(-c2cn(C)c3c(=O)[nH]ccc23)cc2c1ccn2C(c1ccccc1)c1ccccc1 | 83 | 15 | –
17 | CCS(=O)(=O)Nc1cc(-c2cn(C)c3c(=O)[nH]ccc23)cc2c1ccn2Cc1c(C)cccc1C | 158 | 35 | –
18 | CCS(=O)(=O)Nc1cc(-c2cn(C)c3c(O)nccc23)cc2c1cnn2Cc1ccc(F)cc1 | 54 | 25 | –
19 | Cn1cc(-c2cc(NS(C)(=O)=O)c3ccn(Cc4ccc(F)cc4)c3c2)c2ccnc(O)c21 | 96 | 17 | –
20 | CC/C(=C(\c1ccc(O)cc1)c1ccc(OCCN(C)C)cc1)c1ccccc1 | – | – | growth inhibition (GI) (MCF7:CFR): inactive
21 | COc1nnc2ccc(N3CCC(c4ccc(OCCN5CCN(C)C(=O)[C@H]5C)cc4)CC3)nn12 | – | – | growth inhibition (GI) (MCF7:CFR): Active
22 | Cn1cc(-c2cc(NS(C)(=O)=O)c3cnn(Cc4ccc(F)cc4)c3c2)c2cc[nH]c(=O)c21 | 89 | 68 | –
23 | Cn1cc(-c2cc(NS(C)(=O)=O)c3ccn(Cc4cccc(F)c4)c3c2)c2cc[nH]c(=O)c21 | 174 | 70 | –
24 | Cc1cccc(C)c1Cn1ccc2c(NS(C)(=O)=O)cc(-c3cn(C)c4c(=O)[nH]ccc34)cc21 | 175 | 49 | –
25 | Cn1cc(-c2cc(C(C)(C)O)c3ccn(C(C)(c4ccccn4)c4ccccn4)c3c2)c2cc[nH]c(=O)c21 | 39.6 | 20 | IC50 [3]: 220 nM
26 | Cn1cc(-c2cc(NS(C)(=O)=O)c3ccn(CC4(C)COC4)c3c2)c2cc[nH]c(=O)c21 | 180 | 134 | –
